In ChEMBL document CHEMBL3045119, “Synthesis and fungicidal activity of novel aminophenazine-1-carboxylate derivatives” (J Agric Food Chem, 2010):
Converted amounts (≈) assume the structure as drawn.

Assays:
[1] = tested on: Alternaria solani; assay: Fungicidal activity against Alternaria solani assessed as inhibition of mycelium growth at 50 ug/mL by mycelium growth rate method; type: functional
Summary of the method: (§1)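 Mycelium growth rate method: colony diameters measured once mycelia had grown completely, and the relative inhibition rate (%) calculated from the diameters by formula. Phenazine-1-carboxylic acid ran as control. Values are the average of three replicate results.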

[2] = tested on: Fusarium oxysporum; assay: Fungicidal activity against Fusarium oxysporum assessed as inhibition of mycelium growth at 50 ug/mL by mycelium growth rate method; type: functional; summary of the method: as §1
[3] = tested on: Mycosphaerella arachidis; assay: Fungicidal activity against Mycosphaerella arachidis assessed as inhibition of mycelium growth at 50 ug/mL by mycelium growth rate method; type: functional; summary of the method: as §1
[4] = tested on: Botryosphaeria berengeriana; assay: Fungicidal activity against Botryosphaeria berengeriana assessed as inhibition of mycelium growth at 50 ug/mL by mycelium growth rate method; type: functional; summary of the method: as §1
[5] = tested on: Fusarium graminearum; assay: Fungicidal activity against Fusarium graminearum assessed as inhibition of mycelium growth at 50 ug/mL by mycelium growth rate method; type: functional; summary of the method: as §1
[6] = tested on: Fusarium oxysporum; assay: Fungicidal activity against Fusarium oxysporum assessed as inhibition of mycelium growth by mycelium growth rate method; type: functional, organism-based; summary of the method: as §1
[7] = tested on: Mycosphaerella arachidis; assay: Fungicidal activity against Mycosphaerella arachidis assessed as inhibition of mycelium growth by mycelium growth rate method; type: functional, organism-based; summary of the method: as §1
[8] = tested on: Botryosphaeria berengeriana; assay: Fungicidal activity against Botryosphaeria berengeriana assessed as inhibition of mycelium growth by mycelium growth rate method; type: functional, organism-based; summary of the method: as §1
[9] = tested on: Fusarium graminearum; assay: Fungicidal activity against Fusarium graminearum assessed as inhibition of mycelium growth by mycelium growth rate method; type: functional, organism-based; summary of the method: as §1
[10] = tested on: Alternaria solani; assay: Fungicidal activity against Alternaria solani assessed as inhibition of mycelium growth by mycelium growth rate method; type: functional, organism-based; summary of the method: as §1

Row | SMILES | inhibition at 50 µg/mL [1] [%] | inhibition at 50 µg/mL [2] [%] | inhibition at 50 µg/mL [3] [%] | inhibition at 50 µg/mL [4] [%] | inhibition at 50 µg/mL [5] [%] | EC50 [6] [µg/mL] | EC50 [7] [µg/mL] | EC50 [8] [µg/mL] | EC50 [9] [µg/mL] | EC50 [10] [µg/mL]
1 | COC(=O)c1cccc2nc3cc(C(=O)C(Cl)(Cl)Cl)ccc3nc12 | 0 | 5.3 | 12 | 21.8 | 4.8 |  |  |  |  | 
2 | CCCOC(=O)c1cccc2nc3c(N)cccc3nc12 | 46.7 | 36.7 | 30 | 57.1 | 43.6 |  |  |  |  | 
3 | CCCCOC(=O)c1cccc2nc3c(C(=O)CCCCl)cccc3nc12 | 6.1 | 10.7 | 8.3 | 0 | 0 |  |  |  |  | 
4 | CCCOC(=O)c1cccc2nc3cc(N)ccc3nc12 | 16.7 | 10 | 26.1 | 19.6 | 25.5 |  |  |  |  | 
5 | Nc1ccc2nc3cccc(C(=O)O)c3nc2c1 | 5.9 | 6.9 | 11.5 | 9.6 | 33.9 |  |  |  |  | 
6 | CCCCOC(=O)c1cccc2nc3cc(N)c(OCCCC)cc3nc12 | 13.3 | 0 | 13 | 25.5 | 23.6 |  |  |  |  | 
7 | COC(=O)c1cccc2nc3cc(C(=O)c4ccc(Cl)cc4Cl)ccc3nc12 | 3 | 7.1 | 0 | 0 | 0 |  |  |  |  | 
8 | COC(=O)c1cccc2nc3cc(C(=O)CCCCl)ccc3nc12 | 37.7 | 0 | 7.7 | 0 | 36.8 |  |  |  |  | 
9 | O=C(O)c1cccc2nc3ccccc3nc12 [PHENAZINE-1-CARBOXYLIC ACID] | 100 | 65.4 | 92.3 | 100 | 43.1 | 14.9 (≈ 66.5 µM) | 13.2 (≈ 58.9 µM) | 3.58 (≈ 16 µM) | > 50 | 18.5 (≈ 82.5 µM)
10 | COC(=O)c1cccc2nc3c(N)cccc3nc12 | 100 | 40 | 26.9 | 100 | 36.3 | > 50 | > 50 | 3 (≈ 11.8 µM) | > 50 | 20.5 (≈ 81.1 µM)
11 | CCOC(=O)c1cccc2nc3cc(N)ccc3nc12 | 29.4 | 31 | 7.7 | 44.2 | 11.3 |  |  |  |  | 
12 | CCCCOC(=O)c1cccc2nc3c([N+](=O)[O-])c(N)ccc3nc12 | 17.2 | 17.9 | 12.5 | 16.1 | 25 |  |  |  |  | 
13 | COC(=O)c1cccc2nc3ccc(N)cc3nc12 | 10 | 23.3 | 4 | 37.1 | 18.2 |  |  |  |  | 
14 | CCCCOC(=O)c1cccc2nc3c(NC(=O)CCCCl)c([N+](=O)[O-])ccc3nc12 | 17.4 | 16 | 11.1 | 37.1 | 51.5 |  |  |  |  | 
15 | COC(=O)c1cccc2nc3cc(S(=O)(=O)c4ccc(C)cc4)ccc3nc12 | 33.3 | 13.5 | 22.2 | 8 | 17.5 |  |  |  |  | 
16 | COC(=O)c1cccc2nc3cc(C(C)=O)ccc3nc12 | 3.3 | 0 | 0 | 3.9 | 12.7 |  |  |  |  | 
17 | COC(=O)c1cccc2nc3cc(C(=O)CCc4ccccc4)ccc3nc12 | 19.1 | 11.1 | 2.6 | 0 | 2.4 |  |  |  |  | 
18 | CCOC(=O)c1cccc2nc3c(N)cccc3nc12 | 51 | 33.3 | 32 | 100 | 41.8 | > 50 | > 50 | 4.44 (≈ 16.6 µM) | > 50 | 40.1 (≈ 150 µM)
19 | CCCCOC(=O)c1cccc2nc3c(N)c([N+](=O)[O-])cc([N+](=O)[O-])c3nc12 | 17.4 | 24 | 5.6 | 42.9 | 53 |  |  |  |  | 
